Data as given in ChEMBL document CHEMBL2407016 (J Med Chem, 2013).
Active and inactive are the calls of the source. The rule behind the calls is not given here.

What was measured:
[1] = Inhibition of Escherichia coli DXR using DXP as substrate measured every 5 secs for 250 secs in presence of NADPH
[2] = Inhibition of Plasmodium falciparum DXR using DXP as substrate measured every 5 secs for 250 secs in presence of NADPH
[3] = target: T1, 1-deoxy-D-xylulose 5-phosphate reductoisomerase (Mycobacterium tuberculosis, UniProt P9WNS1); assay: Binding affinity to Mycobacterium tuberculosis DXR assessed as dissociation constant by spectrofluorimetric analysis in presence of NADPH and MnCl2
T1 sequence (P9WNS1 whole entry): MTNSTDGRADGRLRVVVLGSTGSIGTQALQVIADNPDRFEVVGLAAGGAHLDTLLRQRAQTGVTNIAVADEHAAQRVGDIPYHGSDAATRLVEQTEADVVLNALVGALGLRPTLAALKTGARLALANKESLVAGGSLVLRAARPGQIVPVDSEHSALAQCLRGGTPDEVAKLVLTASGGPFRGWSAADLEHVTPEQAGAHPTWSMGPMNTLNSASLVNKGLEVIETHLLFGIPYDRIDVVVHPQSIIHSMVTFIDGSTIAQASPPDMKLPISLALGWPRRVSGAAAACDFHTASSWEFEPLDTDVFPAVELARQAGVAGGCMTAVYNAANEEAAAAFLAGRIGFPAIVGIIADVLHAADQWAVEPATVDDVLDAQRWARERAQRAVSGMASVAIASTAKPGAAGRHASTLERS
Outline: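 Purified MtDXR; binding followed by direct fluorescence from changes in the environment of the protein's six tryptophan residues.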

[4] = target: T1, 1-deoxy-D-xylulose 5-phosphate reductoisomerase; assay: Inhibition of Mycobacterium tuberculosis DXR using DXP as substrate measured every 5 secs for 250 secs in presence of NADPH
Outline: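 MtDXR activity assay run with NADPH cofactor at 200 μM; IC50 taken from inhibition of enzyme activity.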

[5] = test system: Mycobacterium tuberculosis; assay: Antibacterial activity against Mycobacterium tuberculosis H37Rv assessed as growth inhibition by Alamar blue assay; format: functional, organism-based
Plasmodium falciparum = assay: Antimalarial activity against Plasmodium falciparum 3D7 assessed as parasite growth inhibition after 18 hrs by SYBR Green-1 staining-based fluorescence assay; format: functional, organism-based; settings: 3D7, 18 h
[6] = target: T2, 1-deoxy-D-xylulose 5-phosphate reductoisomerase (Mycobacterium tuberculosis) (UniProt P9WNS1); assay: Inhibition of Mycobacterium tuberculosis DXR using DXP as substrate at 100 uM measured every 5 secs for 250 secs in presence of NADPH relative to control
T2 sequence (whole entry): T1 sequence (P9WNS1 whole entry)

Compound	IC50 [1] [µM]	IC50 [2] [µM]	Kd [3] [µM]	IC50 [4] [µM]	growth inhibition (GI) [5]	IC50 (Plasmodium falciparum) [µM]	inhibition [6] [%]
CC(=O)N(O)CCCP(=O)(O)O [FR-900098]	0.051	0.018	–	–	–	–	–
O=C(Cc1ccccc1)N(O)CCCP(=O)(O)O	13	–	0.32	67.7	–	–	–
O=C(c1ccccc1)N(O)CCCP(=O)(O)O	0.13	0.061	–	2	–	–	–
NC(=O)c1cncc(C(=O)N(O)CCCP(=O)(O)O)c1	–	–	–	3.6	–	–	–
O=C(c1ccccc1Nc1cccc(C(F)(F)F)c1)N(O)CCC(c1ccc(Cl)c(Cl)c1)P(=O)(O)O (stereo not given)	–	–	0.09	19	inactive	> 10	80
O=C(c1cccnc1)N(O)CCCP(=O)(O)O	–	–	–	1.6	–	–	–
O=C(c1ccccc1OC(F)(F)F)N(O)CCC(c1ccc(Cl)c(Cl)c1)P(=O)(O)O (stereo not given)	–	–	0.09	8	inactive	> 10	90
O=C(c1ccco1)N(O)CCCP(=O)(O)O	–	–	–	48.7	–	–	–
O=C(c1ccccc1-c1ccccc1)N(O)CCC(c1ccc(Cl)c(Cl)c1)P(=O)(O)O (stereo not given)	–	–	–	21	inactive	> 10	60
C[C@@H]1CC[C@H]2[C@@H](C)C(=O)O[C@@H]3O[C@@]4(C)CC[C@@H]1[C@]32OO4 [ARTEMISININ]	–	–	–	–	–	0.005	–
O=C(c1ccccc1C(F)(F)F)N(O)CCC(c1ccc(Cl)c(Cl)c1)P(=O)(O)O (stereo not given)	–	–	–	9	inactive	–	70
O=C(c1ccccc1Cc1cccs1)N(O)CCC(c1ccc(Cl)c(Cl)c1)P(=O)(O)O (stereo not given)	–	–	–	7	inactive	> 10	90
Cc1ccccc1C(=O)N(O)CCC(c1ccc(Cl)c(Cl)c1)P(=O)(O)O (stereo not given)	–	–	–	0.83	inactive	> 10	95
O=C(NCC(=O)N(O)CCCP(=O)(O)O)C1CC1	7.1	3.3	–	> 200	–	–	–
O=C(c1ccccc1Cn1cncn1)N(O)CCC(c1ccc(Cl)c(Cl)c1)P(=O)(O)O (stereo not given)	–	–	0.04	13	inactive	> 10	70
CC(=O)N(O)CCC(c1ccc(Cl)c(Cl)c1)P(=O)(O)O (stereo not given)	–	–	0.36	–	–	–	–
O=CN(O)CCC(c1ccc(Cl)c(Cl)c1)P(=O)(O)O (stereo not given)	–	–	0.12	–	–	–	–
O=C(CCCOc1ccccc1)NCC(=O)N(O)CCCP(=O)(O)O	1	0.4	–	> 200	–	–	–
O=C(C1CC1)N(O)CCCP(=O)(O)O	4.44	–	–	156	–	–	–
O=C(c1ccc(Cn2cncn2)cc1)N(O)CCC(c1ccc(Cl)c(Cl)c1)P(=O)(O)O (stereo not given)	–	–	0.2	1.2	inactive	0.19	80
CC(=O)Oc1cccc(C(=O)N(O)CCC(c2ccc(Cl)c(Cl)c2)P(=O)(O)O)c1 (stereo not given)	–	–	–	> 100	inactive	3.9	30
O=C(c1ccc2ccccc2c1)N(O)CCCP(=O)(O)O	–	–	–	2	–	–	–
O=C(c1ccccc1)N(O)CCC(c1ccc(Cl)c(Cl)c1)P(=O)(O)O (stereo not given)	–	–	0.21	0.32	inactive	0.04	100
O=CN(O)CCCP(=O)(O)O [FOSMIDOMYCIN]	0.05	0.032	–	–	–	–	–
O=C(c1cccc(Cn2cncn2)c1)N(O)CCC(c1ccc(Cl)c(Cl)c1)P(=O)(O)O (stereo not given)	–	–	0.17	0.14	inactive	0.39	90
CCC(=O)N(O)CCCP(=O)(O)O	–	–	–	27.2	–	–	–
